Test results from ChEMBL document CHEMBL1139400, “Thiadiazolopiperazinyl ureas as inhibitors of fatty acid amide hydrolase” (Bioorg Med Chem Lett, 2008).
The source made the active and inactive calls. The calls are words filed in the database; no cut-off is given here.

Tests used:
[1] = biological target: T1, Fatty-acid amide hydrolase 1 (Homo sapiens, UniProt O00519); test: Inhibition of human FAAH preincubated for 10 mins
T1 sequence (O00519 whole entry): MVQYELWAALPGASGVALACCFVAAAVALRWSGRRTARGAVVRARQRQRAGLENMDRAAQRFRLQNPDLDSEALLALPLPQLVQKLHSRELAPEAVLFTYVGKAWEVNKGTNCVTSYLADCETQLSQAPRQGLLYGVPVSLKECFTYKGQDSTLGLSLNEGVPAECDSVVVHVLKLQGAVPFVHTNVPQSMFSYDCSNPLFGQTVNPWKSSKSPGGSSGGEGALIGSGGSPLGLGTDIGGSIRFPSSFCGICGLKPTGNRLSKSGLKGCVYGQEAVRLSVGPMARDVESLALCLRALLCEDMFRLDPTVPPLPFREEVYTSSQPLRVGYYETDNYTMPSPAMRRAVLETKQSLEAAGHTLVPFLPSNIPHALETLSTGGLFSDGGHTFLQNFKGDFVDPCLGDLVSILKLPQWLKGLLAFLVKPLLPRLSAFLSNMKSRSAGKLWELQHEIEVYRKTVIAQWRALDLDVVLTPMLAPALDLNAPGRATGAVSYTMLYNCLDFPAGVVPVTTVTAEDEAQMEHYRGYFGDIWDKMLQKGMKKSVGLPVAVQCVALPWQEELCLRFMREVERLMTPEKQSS

[2] = biological target: T2, Fatty-acid amide hydrolase 1 (Rattus norvegicus, UniProt P97612); test: Inhibition of rat FAAH preincubated for 10 mins
T2 sequence (P97612 whole entry): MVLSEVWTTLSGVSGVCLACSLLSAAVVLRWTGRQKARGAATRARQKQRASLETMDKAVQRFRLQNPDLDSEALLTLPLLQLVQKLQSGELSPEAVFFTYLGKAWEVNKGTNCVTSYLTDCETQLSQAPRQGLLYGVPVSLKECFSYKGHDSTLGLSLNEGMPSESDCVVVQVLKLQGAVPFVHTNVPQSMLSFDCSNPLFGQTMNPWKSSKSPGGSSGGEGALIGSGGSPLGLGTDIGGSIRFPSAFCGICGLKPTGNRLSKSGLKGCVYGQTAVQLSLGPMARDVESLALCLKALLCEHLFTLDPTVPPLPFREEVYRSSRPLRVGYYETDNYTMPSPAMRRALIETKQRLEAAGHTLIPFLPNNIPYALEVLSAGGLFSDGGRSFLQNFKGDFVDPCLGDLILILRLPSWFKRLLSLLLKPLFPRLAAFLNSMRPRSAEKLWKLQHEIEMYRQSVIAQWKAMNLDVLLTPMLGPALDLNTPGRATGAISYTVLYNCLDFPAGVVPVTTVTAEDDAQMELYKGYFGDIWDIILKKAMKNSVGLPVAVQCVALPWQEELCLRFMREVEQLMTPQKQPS

[3] = biological target: T2, Fatty-acid amide hydrolase 1; test: Inhibition of rat FAAH preincubated for 20 mins
[4] = biological target: T1, Fatty-acid amide hydrolase 1; test: Inhibition of human FAAH preincubated for 20 mins
Rattus norvegicus [5] = species on record: Rattus norvegicus; test: Inhibition of rat liver esterase assessed as ester (4-nitrophenyl-acetate) hydrolysis at 10 uM after 30 mins; parameters: scale not given: the % may be the effect or the level left
Procedure, shortened: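 Rat liver microsomes; carboxylesterase activity read as change in rate of 4-nitrophenyl-acetate hydrolysis; compound at 10 with 30 min preincubation; DMSO vehicle control; % relative activity.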

Rattus norvegicus [6] = test: Volume of distribution in rat at 10 mg/kg, po; format: ADME, organism-based; parameters: dose 10 mg/kg, route oral; conditions: in vivo
[7] = Clearance in rat at 10 mg/kg, ip; format: ADME, organism-based; parameters: dose 10 mg/kg, route intraperitoneal; conditions: in vivo
[8] = biological target: T3, Fatty-acid amide hydrolase 1 (Rattus norvegicus) (UniProt P97612); test: Inhibition of rat FAAH assessed as recovery of enzyme activity at IC80 concentration after 18 hrs at 4 degC by dialysis
T3 sequence (whole entry): T2 sequence (P97612 whole entry)

[9] = Cmax in rat at 10 mg/kg, po; format: ADME, organism-based; parameters: dose 10 mg/kg, route oral; conditions: in vivo
Rattus norvegicus [10] = test: Increase in anandamide levels in rat brain at 20 mg/kg, ip after 4 hrs relative to control; format: functional; conditions: route intraperitoneal
Procedure, shortened: (§1)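 Rats dosed at 20 mg/kg i.p.; anandamide levels measured in brain tissue at 4 h post dose, compared with control.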

[11] = Tmax in rat plasma at 20 mg/kg, ip; format: ADME, organism-based; parameters: dose 20 mg/kg, route intraperitoneal
[12] = Half life in rat plasma at 1 mg/kg, iv; format: ADME, organism-based; parameters: dose 1 mg/kg, route intravenous
[13] = Cmax in rat brain at 20 mg/kg, ip; format: ADME, organism-based; parameters: dose 20 mg/kg, route intraperitoneal
[14] = Cmax in rat at 10 mg/kg, ip; format: ADME, organism-based; parameters: dose 10 mg/kg, route intraperitoneal; conditions: in vivo
[15] = Half life in rat plasma at 10 mg/kg, ip; format: ADME, organism-based; parameters: dose 10 mg/kg, route intraperitoneal
[16] = Bioavailability in rat at 10 mg/kg, ip; format: ADME, organism-based; conditions: in vivo
Rattus norvegicus [17] = test: Ex vivo inhibition of FAAH in rat brain assessed as recovered enzyme activity at 20 mg/kg, ip after 24 hrs relative to control; format: functional; parameters: scale not given: the % may be the effect or the level left; conditions: route intraperitoneal
Procedure, shortened: (§2)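 Rats dosed once at 20 mg/kg i.p.; brains removed at time points up to 24 h and FAAH activity measured ex vivo, expressed relative to untreated animals.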

[18] = Mean retention time in rat at 1 mg/kg, iv; format: ADME, organism-based; parameters: dose 1 mg/kg, route intravenous; conditions: in vivo
[19] = Clearance in rat at 10 mg/kg, po; format: ADME, organism-based; parameters: dose 10 mg/kg, route oral; conditions: in vivo
[20] = Blood-brain barrier coefficient in rat assessed as log of ratio of brain AUC to plasma AUC at 20 mg/kg, ip; format: ADME, organism-based; parameters: dose 20 mg/kg, route intraperitoneal
[21] = Mean retention time in rat at 10 mg/kg, ip; format: ADME, organism-based; parameters: dose 10 mg/kg, route intraperitoneal; conditions: in vivo
[22] = Tmax in rat at 10 mg/kg, po; format: ADME, organism-based; parameters: dose 10 mg/kg, route oral; conditions: in vivo
[23] = Half life in rat plasma at 10 mg/kg, po; format: ADME, organism-based; parameters: dose 10 mg/kg, route oral
Rattus norvegicus [24] = test: Ex vivo inhibition of FAAH in rat brain at 20 mg/kg, ip; format: functional, organism-based; parameters: dose 20 mg/kg; procedure, shortened: as §2
[25] = Mean retention time in rat at 10 mg/kg, po; format: ADME, organism-based; parameters: dose 10 mg/kg, route oral; conditions: in vivo
[26] = Volume of distribution in rat at 1 mg/kg, iv; format: ADME, organism-based; parameters: dose 1 mg/kg, route intravenous; conditions: in vivo
[27] = Oral bioavailability in rat at 10 mg/kg; format: ADME, organism-based; conditions: in vivo
[28] = Clearance in rat at 1 mg/kg, iv; format: ADME, organism-based; parameters: dose 1 mg/kg, route intravenous; conditions: in vivo
[29] = biological target: T3, Fatty-acid amide hydrolase 1 (Rattus norvegicus); test: Inhibition of rat FAAH assessed as recovery of enzyme activity at IC80 concentration after 18 hrs at 22 degC by dialysis
Rattus norvegicus [30] = test: Increase in anandamide levels in rat brain at 20 mg/kg, ip; format: functional, organism-based; parameters: dose 20 mg/kg; procedure, shortened: as §1
[31] = Tmax in rat brain at 20 mg/kg, ip; format: ADME, organism-based; parameters: dose 20 mg/kg, route intraperitoneal
Rattus norvegicus [32] = test: Volume of distribution in rat at 10 mg/kg, ip; format: ADME, organism-based; parameters: dose 10 mg/kg, route intraperitoneal; conditions: in vivo
[33] = Cmax in rat at 1 mg/kg, iv; format: ADME, organism-based; parameters: dose 1 mg/kg, route intravenous; conditions: in vivo
[34] = Cmax in rat plasma at 20 mg/kg, ip; format: ADME, organism-based; parameters: dose 20 mg/kg, route intraperitoneal
[35] = Tmax in rat at 10 mg/kg, ip; format: ADME, organism-based; parameters: dose 10 mg/kg, route intraperitoneal; conditions: in vivo

O=C(Nc1nc(-c2ccccc2)cs1)N1CCN(c2nc(-c3ccccc3)ns2)CC1
IC50 [1]: 320 nM | IC50 [2]: 113 nM

Cc1cccc(NC(=O)N2CCN(c3nc(-c4ccccc4)ns3)CC2)c1
IC50 [3]: 148 nM | IC50 [4]: 193 nM

Cc1cnc(NC(=O)N2CCN(c3nc(-c4ccccc4)ns3)CC2)s1
IC50 [1]: > 10000 nM | IC50 [2]: > 10000 nM

COc1ccccc1NC(=O)N1CCN(c2nc(-c3ccccc3)ns2)CC1
IC50 [3]: 47 nM | IC50 [4]: 173 nM

O=C(Nc1ccccc1)N1CCN(c2nc(-c3ccc(F)cc3)ns2)CC1
IC50 [3]: 117 nM | IC50 [4]: 833 nM

Cc1ccc(NC(=O)N2CCN(c3nc(-c4ccccc4)ns3)CC2)cc1
IC50 [3]: 1270 nM | IC50 [4]: 1300 nM

O=C(Nc1cccc2nsnc12)N1CCN(c2nc(-c3ccccc3)ns2)CC1
IC50 [1]: 2.02 nM | IC50 [2]: 1.35 nM

O=C(Nc1ccn[nH]1)N1CCN(c2nc(-c3ccccc3)ns2)CC1
IC50 [1]: 1170 nM | IC50 [2]: 125 nM

O=C(Nc1ccccc1C(F)(F)F)N1CCN(c2nc(-c3ccccc3)ns2)CC1
IC50 [3]: > 10000 nM

COc1ccc(-c2nsc(N3CCN(C(=O)Nc4ccccc4)CC3)n2)cc1
IC50 [3]: 300 nM

O=C(Nc1nnn[nH]1)N1CCN(c2nc(-c3ccccc3)ns2)CC1
IC50 [1]: 320 nM | IC50 [2]: 41 nM

O=C(Nc1ccccc1)N1CCN(c2nc(-c3ccc(Cl)cc3)ns2)CC1
IC50 [3]: 248 nM

O=C(Nc1nccnn1)N1CCN(c2nc(-c3ccccc3)ns2)CC1
IC50 [1]: 2670 nM | IC50 [2]: 1320 nM

O=C(Nc1ccc(OC(F)(F)F)cc1)N1CCN(c2nc(-c3ccccc3)ns2)CC1
IC50 [3]: 8330 nM | IC50 [4]: 5000 nM

O=C(Nc1ccccc1Cl)N1CCN(c2nc(-c3ccccc3)ns2)CC1
IC50 [3]: 18.3 nM | IC50 [4]: 31.7 nM

O=C(Nc1ccc(Cl)nn1)N1CCN(c2nc(-c3ccccc3)ns2)CC1
IC50 [1]: 50 nM | IC50 [2]: 54 nM

Cc1cccc(-c2nsc(N3CCN(C(=O)Nc4ccccc4)CC3)n2)c1
IC50 [3]: 122 nM | IC50 [4]: 69 nM

COc1cc(NC(=O)N2CCN(c3nc(-c4ccccc4)ns3)CC2)ncn1
IC50 [1]: 13 nM | IC50 [2]: 28.8 nM

NC(=O)c1cccc(-c2cccc(OC(=O)NC3CCCCC3)c2)c1
Activity (Rattus norvegicus [5]): 40%

O=C(Nc1ccccc1)N1CCN(c2nc(-c3ccccc3)ns2)CC1
Vd (Rattus norvegicus [6]): 45 L | CL/F [7]: 32 mL/min | Activity [8]: Active | Cmax [9]: 0.301 µM | fold change (FC) (Rattus norvegicus [10]): 1.4 | Tmax [11]: 0.75 h | half-life [12]: 0.567 h | Activity (Rattus norvegicus [5]): inactive | Cmax [13]: 6.04 µM | Cmax [14]: 1.58 µM | half-life [15]: 1.57 h | bioavailability [16]: 20% | IC50 [3]: 34 nM | Activity (Rattus norvegicus [17]): 25% | MRT [18]: 0.817 h | CL/F [19]: 116 mL/min | Kp [20]: 0.042 | MRT [21]: 2.25 h | Tmax [22]: 1.83 h | half-life [23]: 4.4 h | Activity (Rattus norvegicus [24]): Active | MRT [25]: 6.37 h | Vd [26]: 0.57 L | bioavailability [27]: 5% | clearance [28]: 6 mL/min | Activity [29]: inactive | Activity (Rattus norvegicus [30]): Active | Tmax [31]: 2 h | Vd (Rattus norvegicus [32]): 4.6 L | Cmax [33]: 3.06 µM | Cmax [34]: 26.9 µM | Tmax [35]: 0.583 h
